Assays:
5-HT7 [1] = biological target: T1, 5-HT7 (Homo sapiens, UniProt P34969); assay: Serotonin 5-HT7 receptor radioligand binding; conditions: read-out: IC50, binding to serotonin receptor 5-HT7
[2] = system: 2ERE-luciferase reporter (ER) in MCF-7 cells; assay: 2ERE-luciferase reporter gene assay in transiently transfected MCF-7 cells; format: cell-based, human; conditions: 1 μg/ml, 16 h
5-HT1A = biological target: T2, 5-HT1A (Homo sapiens, UniProt P08908); assay: Serotonin 5-HT1A receptor radioligand binding; conditions: read-out: IC50, binding to serotonin receptor 5-HT1A
T2 sequence (P08908 1-422): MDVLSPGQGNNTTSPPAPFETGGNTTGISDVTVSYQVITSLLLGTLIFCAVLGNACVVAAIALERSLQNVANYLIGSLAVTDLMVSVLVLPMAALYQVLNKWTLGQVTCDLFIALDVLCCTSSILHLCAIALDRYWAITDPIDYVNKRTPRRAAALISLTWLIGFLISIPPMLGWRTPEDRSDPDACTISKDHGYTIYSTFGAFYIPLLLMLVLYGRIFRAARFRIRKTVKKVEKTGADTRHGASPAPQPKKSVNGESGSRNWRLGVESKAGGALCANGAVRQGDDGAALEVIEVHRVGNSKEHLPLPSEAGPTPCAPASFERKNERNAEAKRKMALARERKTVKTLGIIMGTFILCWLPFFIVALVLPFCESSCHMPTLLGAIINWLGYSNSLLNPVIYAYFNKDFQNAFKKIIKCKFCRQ
Method in brief: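 Competition binding used Cos M6 cell membrane homogenate with [3H]5-CT (1.0 nM final) in 100 mM Tris-HCl, 1 mM EDTA, 1% ascorbic acid, pH 7.7, at 37°C for 30 min. Binding was stopped by rapid filtration and four ice-cold buffer washes, then counted by scintillation. IC50 came from non-linear curve fitting of at least triplicate determinations.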

5-HT7 [3] = biological target: T1, 5-HT7; assay: GTP shift experiment, [3H]LSD binding with or without 100 μM GTP
[4] = [3H]-LSD displacement, absence of GTP, two-site fit

T1 sequence (P34969 whole entry): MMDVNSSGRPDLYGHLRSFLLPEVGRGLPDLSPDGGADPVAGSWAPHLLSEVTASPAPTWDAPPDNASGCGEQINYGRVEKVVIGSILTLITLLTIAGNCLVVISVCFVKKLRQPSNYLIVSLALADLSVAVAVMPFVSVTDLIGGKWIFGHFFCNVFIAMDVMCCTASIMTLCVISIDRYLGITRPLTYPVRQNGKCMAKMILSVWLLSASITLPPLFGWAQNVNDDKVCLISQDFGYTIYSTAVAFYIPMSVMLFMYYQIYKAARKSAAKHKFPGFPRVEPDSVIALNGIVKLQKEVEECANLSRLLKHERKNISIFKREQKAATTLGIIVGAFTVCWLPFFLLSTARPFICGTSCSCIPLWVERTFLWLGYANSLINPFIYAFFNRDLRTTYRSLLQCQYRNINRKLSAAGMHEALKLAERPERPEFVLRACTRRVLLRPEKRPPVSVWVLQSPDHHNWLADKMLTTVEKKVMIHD

For 5, 6-Z-fadyenolide [Compound 2], the IC50 (5-HT7 [1]) was 23.2 µM and the “fold increase in luciferase activity” value [2] was 9.8 fold.

With “9, 10-methylenedioxy-5, 6-Z-fadyenolide [Compound 1]” the IC50 (5-HT1A) was 16.1 µM, the IC50 (5-HT7 [1]) was 8.3 µM and the “IC50, high-affinity state” value (5-HT7 [3]; [4]) was 0.014 µg/mL. The “IC50, low affinity state” value (5-HT7 [3]; [4]) was 37.7 µg/mL, the “Ki, high-affinity state” value (5-HT7 [3]; [4]) was 0.00848 µg/mL and the “Ki, low affinity state” value (5-HT7 [3]; [4]) was 0.0267 µg/mL. For the same substance, the “agonist/antagonist character at the 5-HT7 receptor” value (5-HT7 [3]; from GTP shift of the binding curve) was “partial agonist”, the “IC50 after addition of GTP (monophasic, low-affinity state)” value (5-HT7 [3]; with 100 μM GTP) was 11.5 µg/mL and the “Ki after addition of GTP” value (5-HT7 [3]; with 100 μM GTP) was 6880 µg/mL. The “fold increase in luciferase activity” value [2] was “not active”.

For piperolide [Compound 3], the IC50 (5-HT7 [1]) was 34.7 µM and the “fold increase in luciferase activity” value [2] was 8.4 fold.

From publication PMC3705926 (Journal of ethnopharmacology, 2010)
